Measurements published in ChEMBL document CHEMBL4219108, “Synthesis, photophysical properties, and photodynamic activity of positional isomers of TFPP-glucose conjugates” (Bioorg Med Chem, 2018).
Active and inactive are the calls of the source. No cut-off for these calls is given here.

Columns and labels:
[1] = Dark toxicity in human HeLa cells assessed as reduction in cell survival at 1 uM measured after 24 hrs by CCK8 assay; assay type: cell-based
Procedure, shortened: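 HeLa cells seeded 5×10^3/well, grown 24 h (37°C, 5% CO2), then given conjugate at 1.0 μM (final 1% DMSO) for 24 h. Washed twice with PBS, fresh medium added, kept without light (0 J cm⁻²). WST-8 (CCK-8) read at 450 nm 24 h later. Survival normalized to untreated wells; mean ± SD of six replicates.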

Rattus norvegicus = species on record: Rattus norvegicus; assay: Phototoxicity against rat RGK1 cells assessed as reduction in cell survival at 0.2 to 1 uM pretreated for 24 hrs followed by 16 J/cm2 irradiation with halogen lamp measured after 24 hrs by CCK8 assay; assay type: functional, cell-based
Procedure, shortened: (§1)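 HeLa, U251 (DMEM, 10% FCS) or RGK cells plated 5×10^3/well and grown 24 h. Conjugate added at 0.1–1 µM (final 1% DMSO) for 24 h. Cells PBS-washed twice, given fresh medium and irradiated with a 100 W halogen lamp (water jacket, λ >500 nm) to 16 J cm⁻². WST-8 absorbance read at 450 nm 24 h later; survival normalized to untreated wells. EC50 for 50% cell death. Mean ± SD of six replicates.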

HeLa = assay: Phototoxicity against human HeLa cells assessed as reduction in cell survival up to 1 uM pretreated for 24 hrs followed by 16 J/cm2 irradiation with halogen lamp measured after 24 hrs by CCK8 assay; assay type: functional, cell-based; procedure, shortened: as §1
[2] = Drug uptake in rat RGK1 cells at 2.5 uM measured after 8 to 24 hrs by fluorescence assay; assay type: ADME, cell-based
Procedure, shortened: (§2)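 RGK cells (MNNG-induced mutant of rat RGM gastric mucosal line; DMEM/F12 1:1, 10% FCS, antibiotic-antimycotic) plated 2.5×10^6/well for 24 h. Pre-incubated 2 h with or without cytochalasin B (50 µM final), then given 2.5 µM compound in medium with 1% DMSO for 8 or 24 h. PBS-washed twice, lysed in DMSO. Fluorescence read at ex 430/em 650 nm and quantified against per-compound DMSO calibration. Mean ± SD of three replicates.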

U-251 = assay: Phototoxicity against human U251 cells assessed as reduction in cell survival at 0.2 to 1 uM pretreated for 24 hrs followed by 16 J/cm2 irradiation with halogen lamp measured after 24 hrs by CCK8 assay; assay type: functional, cell-based; procedure, shortened: as §1
[3] = n-Octanol/water partition co-efficient, log P of the compound by RP-TLC method; assay type: physicochemical
Procedure, shortened: (§3)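 Log P (n-octanol/water partition) determined by reverse-phase thin-layer chromatography.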

[4] = Drug uptake in rat RGK1 cells at 2.5 uM measured after 8 to 24 hrs in presence of GLUT1 inhibitor cytochalasin B by fluorescence assay; assay type: ADME, cell-based; procedure, shortened: as §2
[5] = Lipophilicity, log P of the compound; assay type: physicochemical; conditions: octanol/water; procedure, shortened: as §3

| Drug uptake [2] | logP [3] | Drug uptake [4] | logP [5] | Compound | Activity [1] | Activity (Rattus norvegicus) | Activity (HeLa) | Activity (U-251) |
| --- | --- | --- | --- | --- | --- | --- | --- | --- |
| Active | 6.21 | Not Active | – | OC[C@H]1OC(O)[C@H](O)[C@@H](Sc2c(F)c(F)c(-c3c4nc(c(-c5c(F)c(F)c(F)c(F)c5F)c5ccc([nH]5)c(-c5c(F)c(F)c(F)c(F)c5F)c5nc(c(-c6c(F)c(F)c(F)c(F)c6F)c6ccc3[nH]6)C=C5)C=C4)c(F)c2F)[C@@H]1O (stereo partly specified) | Non-Toxic | Active | Active | Active |
| Active | 6.3 | Not Active | – | OC[C@H]1OC(O)[C@H](O)[C@@H](O)[C@@H]1Sc1c(F)c(F)c(-c2c3nc(c(-c4c(F)c(F)c(F)c(F)c4F)c4ccc([nH]4)c(-c4c(F)c(F)c(F)c(F)c4F)c4nc(c(-c5c(F)c(F)c(F)c(F)c5F)c5ccc2[nH]5)C=C4)C=C3)c(F)c1F (stereo partly specified) | Non-Toxic | Active | Active | Active |
| Active | 6.87 | Not Active | – | OC[C@H]1OC(O)[C@H](Sc2c(F)c(F)c(-c3c4nc(c(-c5c(F)c(F)c(F)c(F)c5F)c5ccc([nH]5)c(-c5c(F)c(F)c(F)c(F)c5F)c5nc(c(-c6c(F)c(F)c(F)c(F)c6F)c6ccc3[nH]6)C=C5)C=C4)c(F)c2F)[C@@H](O)[C@@H]1O (stereo partly specified) | Non-Toxic | inactive | inactive | inactive |

Continued, molecule first:

| Compound | Drug uptake [2] | logP [3] | Drug uptake [4] | logP [5] | Activity [1] | Activity (Rattus norvegicus) | Activity (HeLa) | Activity (U-251) |
| --- | --- | --- | --- | --- | --- | --- | --- | --- |
| OCCOc1c(F)c(F)c(-c2c3nc(c(-c4c(F)c(F)c(F)c(F)c4F)c4ccc([nH]4)c(-c4c(F)c(F)c(OCCO)c(F)c4F)c4nc(c(-c5c(F)c(F)c(F)c(F)c5F)c5ccc2[nH]5)C=C4)C=C3)c(F)c1F | – | – | – | 6.5 | – | – | – | – |
| OCCOc1c(F)c(F)c(-c2c3nc(c(-c4c(F)c(F)c(OCCO)c(F)c4F)c4ccc([nH]4)c(-c4c(F)c(F)c(F)c(F)c4F)c4nc(c(-c5c(F)c(F)c(F)c(F)c5F)c5ccc2[nH]5)C=C4)C=C3)c(F)c1F | – | – | – | 6.5 | – | – | – | – |
| OC1O[C@H](CSc2c(F)c(F)c(-c3c4nc(c(-c5c(F)c(F)c(F)c(F)c5F)c5ccc([nH]5)c(-c5c(F)c(F)c(F)c(F)c5F)c5nc(c(-c6c(F)c(F)c(F)c(F)c6F)c6ccc3[nH]6)C=C5)C=C4)c(F)c2F)[C@@H](O)[C@H](O)[C@H]1O (stereo partly specified) | Active | 6.5 | – | – | Non-Toxic | Active | Active | Active |
| OC[C@H]1OC(Sc2c(F)c(F)c(-c3c4nc(c(-c5c(F)c(F)c(F)c(F)c5F)c5ccc([nH]5)c(-c5c(F)c(F)c(F)c(F)c5F)c5nc(c(-c6c(F)c(F)c(F)c(F)c6F)c6ccc3[nH]6)C=C5)C=C4)c(F)c2F)[C@H](O)[C@@H](O)[C@@H]1O (stereo partly specified) | Active | 6.05 | – | – | Non-Toxic | Active | Active | Active |
| OCCOc1c(F)c(F)c(-c2c3nc(c(-c4c(F)c(F)c(OCCO)c(F)c4F)c4ccc([nH]4)c(-c4c(F)c(F)c(OCCO)c(F)c4F)c4nc(c(-c5c(F)c(F)c(F)c(F)c5F)c5ccc2[nH]5)C=C4)C=C3)c(F)c1F | – | – | – | 5.4 | – | – | – | – |
